PMI act hi M6P – increases human PMI activity with near-saturating mannose 6-phosphate. 0.34% of 190,000 active. coupled PMI enzyme assay, resazurin fluorescence, 20 min; stronger effect = higher value; 1 = untreated enzyme, 0 = substrate-free blank. P34949. activation factor at 20 µM. AID 1216;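 active = activation factor of 2 or more at 20 µM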
Target sequence (P34949 whole entry, looked up): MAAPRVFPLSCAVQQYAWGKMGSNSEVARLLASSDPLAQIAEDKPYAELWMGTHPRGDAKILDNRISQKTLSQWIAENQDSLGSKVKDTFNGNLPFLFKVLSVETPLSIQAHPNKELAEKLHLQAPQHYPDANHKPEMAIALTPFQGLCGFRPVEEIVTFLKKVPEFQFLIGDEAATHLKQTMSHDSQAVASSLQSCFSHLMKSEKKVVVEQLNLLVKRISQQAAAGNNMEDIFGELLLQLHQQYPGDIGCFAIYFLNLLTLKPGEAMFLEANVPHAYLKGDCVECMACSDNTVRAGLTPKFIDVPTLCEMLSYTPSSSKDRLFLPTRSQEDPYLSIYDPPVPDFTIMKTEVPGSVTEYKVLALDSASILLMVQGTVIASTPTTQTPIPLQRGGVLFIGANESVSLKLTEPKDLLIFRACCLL
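Test system: human phosphomannose isomerase with PGI, G6PDH, diaphorase coupling enzymes; Amount: PMI at 15 ng/mL final; Reagent: Mannose-6-phosphate 1.0 mM (near-saturating) plus 0.22 mM NADP+; Timing: 20 min, room temperature; Technique: resorufin fluorescence at Ex 544/Em 590 nm; Dosing: 20 µM single dose.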
PMI activator – phosphomannose isomerase (human) activation; purified human PMI, coupled resazurin fluorescence, 20 min; stronger effect = higher value; 1 = vehicle control, 0 substrate-free wells; activation factor at 20 µM; 0.005% of 190,000 active;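 active = activation factor of 2 or more at 20 µM, relative to plate controls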
Rad51 HR inh – blocks human Rad51 in homologous recombination | 0.085% of 200,000 active | AID 1385 | inhibition, % at 10 µM | Q06609 | hRad51 DNA strand exchange, fluorescence dequenching;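 active = inhibition above 40% at the single screening dose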;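 note: 0% = DMSO control wells and 100% = blanks with heterologous ssDNA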
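Test system – preformed human Rad51 ssDNA filaments · Reagent – Donor/quencher-labelled 47-bp dsDNA substrate · Incubation – 37 °C 15-min filament assembly, 30-min compound preincubation, 15-min exchange · Signal – FRET fluorescence dequenching, excitation 485 nm, emission 520 nm · Read-out – percent inhibition from fluorescence, normalised to plate control and blank means · Benchmarks – plate control and blank wells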
Lmaj promast – inhibitors of Leishmania major promastigote growth; Leishmania major promastigotes, resazurin fluorescence viability; inhibition, % at 10 µM; 9% of 200,000 active; AID 1063; in the data active = inhibition above about 50%;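 note: promastigotes grown with compound for 44 hours at 28 °C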
m-calpain inh – calpain II (pig) inhibition. purified calpain II, fluorogenic peptide substrate, 30 min. inhibition, % at 16 µM. 0.37% of 220,000 active. AID 1236;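 active = inhibition above about 50%, limit read from the data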
WT yeast gro inh – growth inhibition of WT yeast, mitochondrial fusion screen; mitochondrial fusion phenotypic screen, WT strain; inhibition, % at 10 µM; 2.1% of 190,000 active; AID 1362; in the data active = inhibition above about 58%; tested in S. cerevisiae
An asterisk follows results filed as active; i = inactive; nt = no result shown. Sampled rows, rich in hits. Any-hit rate of the full collection: about 9.8%.

SMILES	PMI act hi M6P	PMI activator	Rad51 HR inh	Lmaj promast	m-calpain inh	WT yeast gro inh
Cc1cc(C)cc(-n2c(C)cc(/C=N/NC(=O)CN(c3c(C)cccc3C)S(C)(=O)=O)c2C)c1	0.9	0.8	5	41	8	60*
O=C1CN(O)C=C2N=c3ccccc3=C2N1c1ccc([N+](=O)[O-])cc1	1.1	1.1	4	9	58*	-24
CC(C)OC(=O)c1ccc(N)cc1	1.1	1	1	-5	17	20
CC(C)(C)c1ccc(C(=O)N/N=C2\C3CN4CCN(C3)CC2(c2ccccc2)C4)cc1	1	1	nt	-4	0	98*
CCOC(=O)c1c(NC(=O)c2ccccc2C)sc2c1CC(C)(C)OC2	0.9	0.9	10	72*	7	22
COc1ccc(-c2nc3ccccn3c2CN2CCN(c3ccccc3F)CC2)cc1	0.8	0.9	0	85*	-4	82*
O=C(/C=C/c1ccc(Br)cc1)NC1CCCCCC1	1	1	0	-4	-7	21
CC(C)=CC(=O)OCC(=O)NC1CCCc2ccccc21 (stereo not drawn)	1.1	1.1	12	-1	-22	-4
O=C(COc1ccc(Cl)cc1)NNC(=O)CSc1nncs1	1.1	1.2	4	-4	-28	-33
CC(C)N(CC#CCC(O)(c1ccccc1)c1ccccc1)CCO	1	0.8	7	44	-2	-5
COc1ccccc1OCC(=O)OCC(=O)Nc1sccc1C(N)=O	0.9	0.9	4	53*	-15	-15
Fc1cccc(NC(=S)NCCN2CCOCC2)c1	1	1	-11	67*	21	9
COc1ccc(C2NCCc3c2[nH]c2ccccc32)cc1CSc1nc2ccccc2s1 (stereo not drawn)	1.8	1.3	-5	60*	-76	80
CN(C)/C=C1/C=C(C=O)OC1=O	nt	nt	-18	nt	21	nt
Clc1ccc(-c2cc(C3CCNCC3)[nH]n2)cc1	1	1	16	61*	-20	-13
CCOC(=O)CSc1nc(C)c(C(C)=O)cc1C(N)=O	1	1	4	-5	-7	-13
CC(C1CCN(Cc2nc(C3CC3)no2)CC1)N1CCOCC1 (stereo not drawn)	1	0.9	1	78*	4	6
CCOC(=O)N1CCC(NCCNC(=O)c2ccccc2Cl)CC1	1	0.9	-2	84*	-17	-9
CN(C)CCCn1c(NCc2ccc3c(c2)OCO3)nc2ccccc21	1.1	1.1	-3	66*	7	-7
COc1ccc2ccccc2c1CN1CCCC(CO)C1 (stereo not drawn)	1	1.1	4	0	6	3
COc1ccc(OCCC(=O)NC2CCCCC2)cc1	1.1	1.1	-21	0	-26	0
CCc1cccc(NC(=O)c2ccc3c(=O)n4c(nc3c2)CCCCC4)c1	nt	nt	-3	nt	35	nt
COCCn1c(SCC(=O)N(C(C)C)C(C)C)nnc1-c1cc2ccccc2cc1O	0.9	1	-4	16	-24	-4
COc1cc2c(C(=O)N3CCN(C)CC3)c(C)n(-c3ccccc3)c2cc1Br	1	0.9	0	12	-20	10
CCc1nnc(NS(=O)(=O)c2ccc(NC(=S)NC(=O)c3ccc(OC)cc3)cc2)s1	0.8	0.7	-3	55*	39	6
SMILES	PMI act hi M6P	PMI activator	Rad51 HR inh	Lmaj promast	m-calpain inh	WT yeast gro inh
O=C1CN(C(=O)c2ccc(Br)o2)C(c2ccc(F)cc2)c2cc(Cl)ccc2N1 (stereo not drawn)	0.9	0.9	2	94*	-13	11
CCn1cc(C(=O)NCc2ccco2)c(=O)c2cc(S(=O)(=O)N3CCc4ccccc4C3)ccc21	0.9	0.9	0	97*	-198	-6
COc1ccc2c(C)nc(Nc3nc(C)c(C)c(=O)[nH]3)nc2c1	0.9	0.9	-3	100*	-34	62*
COC(=O)c1ccc(CN2CCN(C3CCCC3)C(CCO)C2)cc1 (stereo not drawn)	1	1	nt	56*	-26	-6
CN(C)c1nc(NCc2ccccc2)nc(N/N=C/c2cccc(Br)c2)n1	1.1	1.2	10	52*	-4	46
CCc1ccc(OCC2c3cc(OC)c(OC)cc3CCN2C(=S)NC)cc1 (stereo not drawn)	0.9	0.8	-5	33	41	75*
O=C(CSc1nnc(-c2c[nH]c3ccccc23)n1CC1CCCO1)Nc1ccc2c(c1)OCCO2 (stereo not drawn)	1.1	1	-2	11	-33	-4
CCC(=O)Nc1nc2ccccc2n1Cc1ccc(Cl)cc1	1.2	1.1	-1	99*	-14	64
O=C1CC(NNc2ccccc2)C(=O)N1c1ccccc1 (stereo not drawn)	2.5*	1.7	-1	62*	11	0
COc1ccccc1-n1c(SCC(=O)OC(C)C)nc2cccnc21	nt	nt	26	nt	1	nt
CCCCNc1c2c3c(cccc3n(C)c1=O)C(=O)c1ccccc1-2	1	0.9	i	6	12	64*
CCCCCC[n+]1c(-c2ccccc2)csc1Nc1ccccc1	1	1	0	9	26	69*
O=C(Nc1ccc(Cl)c(Cl)c1)N1N=CCC1c1ccccc1 (stereo not drawn)	0.9	0.8	6	19	46	68
C/C(CC(C)(C)C1CCCCC1)=N\NC(N)=S	0.9	0.8	2	100*	36	64
CN1CCN(c2nc(-c3cc4ccccc4o3)cs2)CC1	1	1.1	0	69*	-5	35
O=C(CCl)Nc1cccc(S(=O)(=O)NC2=NCCC2)c1	nt	nt	nt	nt	-20	nt
CC(C)c1nc2c(c(=O)c3ccccc3n2C)c(=O)n1CCc1ccccc1	nt	nt	12	nt	18	nt
COc1ccccc1/C=C/C(=O)Nc1cccc(S(=O)(=O)NC2=NCCCCC2)c1	1	1	-6	11	-4	12
COc1ccccc1CNCC(O)Cn1c2ccccc2c2ccccc21 (stereo not drawn)	0.8	0.9	1	100*	3	91
CC(C)(C)OC(=O)C(Cl)(C(=O)OC(C)(C)C)c1ccc2nnnn2n1	1.2	1.3	5	23	6	-4
CC(C)CCN1CCN(CC#Cc2ccccc2)CC1CCO (stereo not drawn)	1	1	-7	80*	-18	-2
CCC(=O)N1CCc2cc(Br)cc(S(=O)(=O)NCCN3CCCCC3CC)c21 (stereo not drawn)	1	1	0	12	-22	-8
